≈ marks a conversion by molar mass, not a printed value.
How the values were obtained:
Type in all cases: functional
Escherichia coli [1] = assay: Antimicrobial activity against Escherichia coli isolate TOP10 by Etest method
Outline: (§1)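 β-Lactam MICs read with Etest strips. Strains are E. coli TOP10 host and TOP10 transformants made with plasmid DNA extract when conjugation failed. Transformants were selected on LB agar with ticarcillin 50 μg/ml.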

Escherichia coli [2] = assay: Antimicrobial activity against Escherichia coli isolate J53 harboring p3A containing beta-lactamase OXA-48 located within transposon Tn1999 by Etest method
Outline: (§2)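 β-Lactam MICs read with Etest strips. Strains are E. coli J53 recipient and J53 transconjugants carrying OXA-48-positive plasmids recovered from clinical enterobacterial isolates.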

Escherichia coli [3] = assay: Antimicrobial activity against Escherichia coli isolate J53 harboring p5A containing beta-lactamase OXA-48 located within transposon Tn1999 by Etest method; outline: as §2
Escherichia coli [4] = assay: Antimicrobial activity against Escherichia coli isolate A expressing beta-lactamase OXA-48 and TEM-150 by Etest method
Escherichia coli [5] = assay: Antimicrobial activity against Escherichia coli isolate J53 harboring pBEL containing beta-lactamase OXA-48 located within transposon Tn1999.2 by Etest method; outline: as §2
Escherichia coli [6] = assay: Antimicrobial activity against Escherichia coli isolate J53 harboring pBb containing beta-lactamase OXA-48 located within transposon Tn1999.2 by Etest method; outline: as §2
Escherichia coli [7] = assay: Antimicrobial activity against Escherichia coli isolate J53 harboring p6A containing beta-lactamase OXA-48 located within transposon Tn1999 by Etest method; outline: as §2
Escherichia coli [8] = assay: Antimicrobial activity against Escherichia coli isolate TOP10 harboring pPR containing beta-lactamase and TEM-101 by Etest method; outline: as §1
Klebsiella pneumoniae [9] = assay: Antimicrobial activity against Klebsiella pneumoniae isolate KpI-1 expressing beta-lactamase OXA-48 and CTX-M-15 by Etest method
Escherichia coli [10] = assay: Antimicrobial activity against Escherichia coli isolate J53 harboring p4A containing beta-lactamase OXA-48 located within transposon Tn1999 by Etest method; outline: as §2
Klebsiella pneumoniae [11] = assay: Antimicrobial activity against Klebsiella pneumoniae isolate Kp7A expressing beta-lactamase OXA-48 by Etest method
Outline: (§3)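 MICs of β-lactams read from Etest strips. The test organisms are carbapenem-resistant, OXA-48-positive clinical Enterobacteriaceae isolates recovered from Turkey, Lebanon, Egypt, France and Belgium.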

Providencia rettgeri = assay: Antimicrobial activity against Providencia rettgeri isolate expressing beta-lactamase OXA-48 and TEM-101 by Etest method
Enterobacter cloacae [12] = assay: Antimicrobial activity against Enterobacter cloacae isolate 1 expressing beta-lactamase OXA-48 and SHV-5 by Etest method
Citrobacter freundii = assay: Antimicrobial activity against Citrobacter freundii isolate expressing beta-lactamase OXA-48 by Etest method
Escherichia coli [13] = assay: Antimicrobial activity against Escherichia coli isolate J53 harboring pL containing beta-lactamase OXA-48 located within transposon Tn1999.2 by Etest method; outline: as §2
Klebsiella pneumoniae [14] = assay: Antimicrobial activity against Klebsiella pneumoniae isolate Kp5A expressing beta-lactamase OXA-48 and SHV-5 by Etest method
Klebsiella pneumoniae [15] = assay: Antimicrobial activity against Klebsiella pneumoniae isolate Kp11978 expressing beta-lactamase OXA-48, SHV-2a and TEM-1 by Etest method
Escherichia coli [16] = assay: Antimicrobial activity against Escherichia coli isolate J53 harboring pEnc2 containing beta-lactamase OXA-48 located within transposon Tn1999 by Etest method; outline: as §2
Escherichia coli [17] = assay: Antimicrobial activity against Escherichia coli isolate TOP10 harboring pBIC containing beta-lactamase OXA-48 located within transposon Tn1999.2 by Etest method; outline: as §1
Escherichia coli [18] = assay: Antimicrobial activity against Escherichia coli isolate J53 harboring pI-1 containing beta-lactamase OXA-48 located within transposon Tn1999.2 by Etest method; outline: as §2
Klebsiella pneumoniae [19] = assay: Antimicrobial activity against Klebsiella pneumoniae isolate KpI-2 expressing beta-lactamase OXA-48 and CTX-M-15 by Etest method
Escherichia coli [20] = assay: Antimicrobial activity against Escherichia coli isolate J53 harboring pCF containing beta-lactamase OXA-48 located within transposon Tn1999 by Etest method; outline: as §2
Klebsiella pneumoniae [21] = assay: Antimicrobial activity against Klebsiella pneumoniae isolate Kp4A expressing beta-lactamase OXA-48 and CTX-M-15 by Etest method
Klebsiella pneumoniae [22] = assay: Antimicrobial activity against Klebsiella pneumoniae isolate KpBEL expressing beta-lactamase OXA-48 by Etest method; outline: as §3
Klebsiella pneumoniae [23] = assay: Antimicrobial activity against Klebsiella pneumoniae isolate KpE expressing beta-lactamase OXA-48 and CTX-M-15 by Etest method
Klebsiella pneumoniae [24] = assay: Antimicrobial activity against Klebsiella pneumoniae isolate KpL expressing beta-lactamase OXA-48 by Etest method
Escherichia coli [25] = assay: Antimicrobial activity against Escherichia coli isolate J53 harboring pI-2 containing beta-lactamase OXA-48 located within transposon Tn1999.2 by Etest method; outline: as §2
Escherichia coli [26] = assay: Antimicrobial activity against Escherichia coli isolate J53 harboring pEnc1 containing beta-lactamase OXA-48 located within transposon Tn1999 by Etest method; outline: as §2
Enterobacter cloacae [27] = assay: Antimicrobial activity against Enterobacter cloacae isolate 2 expressing beta-lactamase OXA-48 and SHV-5 by Etest method
Escherichia coli [28] = assay: Antimicrobial activity against Escherichia coli isolate J53 harboring p7A containing beta-lactamase OXA-48 located within transposon Tn1999 by Etest method; outline: as §2
Escherichia coli [29] = assay: Antimicrobial activity against Escherichia coli isolate J53 harboring pA-1 containing beta-lactamase OXA-48 located within transposon Tn1999 by Etest method; outline: as §2
Escherichia coli [30] = assay: Antimicrobial activity against Escherichia coli isolate J53 by Etest method; outline: as §2
Escherichia coli [31] = assay: Antimicrobial activity against Escherichia coli isolate J53 harboring pEcA containing beta-lactamase OXA-48 located within transposon Tn1999.2 by Etest method; outline: as §2
Klebsiella pneumoniae [32] = assay: Antimicrobial activity against Klebsiella pneumoniae isolate KpB expressing OXA-48 and CTX-M-15 by Etest method
Klebsiella pneumoniae [33] = assay: Antimicrobial activity against Klebsiella pneumoniae isolate Kp3A expressing beta-lactamase OXA-48 by Etest method; outline: as §3
Klebsiella pneumoniae [34] = assay: Antimicrobial activity against Klebsiella pneumoniae isolate Kp6A expressing beta-lactamase OXA-48 and TEM-150 by Etest method
Escherichia coli [35] = assay: Antimicrobial activity against Escherichia coli isolate J53 harboring pE containing beta-lactamase OXA-48 located within transposon Tn1999.2 by Etest method; outline: as §2
Klebsiella pneumoniae [36] = assay: Antimicrobial activity against Klebsiella pneumoniae isolate KpBIC expressing beta-lactamase OXA-48 by Etest method; outline: as §3

Row | Structure (SMILES) | MIC (Escherichia coli [1]) [µg/mL] | MIC (Escherichia coli [2]) [µg/mL] | MIC (Escherichia coli [3]) [µg/mL] | MIC (Escherichia coli [4]) [µg/mL] | MIC (Escherichia coli [5]) [µg/mL] | MIC (Escherichia coli [6]) [µg/mL] | MIC (Escherichia coli [7]) [µg/mL] | MIC (Escherichia coli [8]) [µg/mL] | MIC (Klebsiella pneumoniae [9]) [µg/mL] | MIC (Escherichia coli [10]) [µg/mL] | MIC (Klebsiella pneumoniae [11]) [µg/mL] | MIC (Providencia rettgeri) [µg/mL] | MIC (Enterobacter cloacae [12]) [µg/mL] | MIC (Citrobacter freundii) [µg/mL] | MIC (Escherichia coli [13]) [µg/mL] | MIC (Klebsiella pneumoniae [14]) [µg/mL] | MIC (Klebsiella pneumoniae [15]) [µg/mL] | MIC (Escherichia coli [16]) [µg/mL] | MIC (Escherichia coli [17]) [µg/mL] | MIC (Escherichia coli [18]) [µg/mL] | other results
1 | C[C@@H](O)[C@H]1C(=O)N2C(C(=O)O)=C(S[C@@H]3CN[C@H](C(=O)Nc4cccc(C(=O)O)c4)C3)[C@H](C)[C@H]12 | 0.06 (≈ 0.126 µM) | 0.25 (≈ 0.526 µM) | 0.12 (≈ 0.252 µM) | > 32 | 2 (≈ 4.21 µM) | 0.25 (≈ 0.526 µM) | 0.12 (≈ 0.252 µM) | 0.75 (≈ 1.58 µM) | 24 (≈ 50.5 µM) | 0.12 (≈ 0.252 µM) | > 32 | > 32 | 0.5 (≈ 1.05 µM) | > 32 | 4 (≈ 8.41 µM) | > 32 | 64 (≈ 135 µM) | 0.19 (≈ 0.4 µM) | 0.5 (≈ 1.05 µM) | 0.25 (≈ 0.526 µM) | MIC (Klebsiella pneumoniae [19]): 24 µg/mL (≈ 50.5 µM); MIC (Escherichia coli [20]): 0.25 µg/mL (≈ 0.526 µM); MIC (Klebsiella pneumoniae [21]): > 32 µg/mL; MIC (Klebsiella pneumoniae [22]): 4 µg/mL (≈ 8.41 µM); MIC (Klebsiella pneumoniae [23]): 3 µg/mL (≈ 6.31 µM); MIC (Klebsiella pneumoniae [24]): > 16 µg/mL; MIC (Escherichia coli [25]): 0.25 µg/mL (≈ 0.526 µM); MIC (Escherichia coli [26]): 0.125 µg/mL (≈ 0.263 µM); MIC (Enterobacter cloacae [27]): 0.75 µg/mL (≈ 1.58 µM); MIC (Escherichia coli [28]): 0.19 µg/mL (≈ 0.4 µM); MIC (Escherichia coli [29]): 0.19 µg/mL (≈ 0.4 µM); MIC (Escherichia coli [30]): 0.06 µg/mL (≈ 0.126 µM); MIC (Escherichia coli [31]): 0.25 µg/mL (≈ 0.526 µM); MIC (Klebsiella pneumoniae [32]): > 32 µg/mL; MIC (Klebsiella pneumoniae [33]): > 32 µg/mL; MIC (Klebsiella pneumoniae [34]): > 32 µg/mL; MIC (Escherichia coli [35]): 3 µg/mL (≈ 6.31 µM); MIC (Klebsiella pneumoniae [36]): 2 µg/mL (≈ 4.21 µM)
2 | CC(=O)OCC1=C(C(=O)O)N2C(=O)[C@@H](NC(=O)Cc3cccs3)[C@H]2SC1 [CEPHALOTHIN] | 4 (≈ 10.1 µM) | 16 (≈ 40.4 µM) | 16 (≈ 40.4 µM) | > 512 | 16 (≈ 40.4 µM) | 16 (≈ 40.4 µM) | 16 (≈ 40.4 µM) | 16 (≈ 40.4 µM) | > 512 | 16 (≈ 40.4 µM) | > 512 | > 512 | > 512 | > 512 | 8 (≈ 20.2 µM) | > 512 | > 512 | 16 (≈ 40.4 µM) | 16 (≈ 40.4 µM) | 16 (≈ 40.4 µM) | MIC (Klebsiella pneumoniae [19]): > 512 µg/mL; MIC (Escherichia coli [20]): > 512 µg/mL; MIC (Klebsiella pneumoniae [21]): > 512 µg/mL; MIC (Klebsiella pneumoniae [22]): 16 µg/mL (≈ 40.4 µM); MIC (Klebsiella pneumoniae [23]): > 512 µg/mL; MIC (Klebsiella pneumoniae [24]): 32 µg/mL (≈ 80.7 µM); MIC (Escherichia coli [25]): 16 µg/mL (≈ 40.4 µM); MIC (Escherichia coli [26]): 16 µg/mL (≈ 40.4 µM); MIC (Enterobacter cloacae [27]): > 512 µg/mL; MIC (Escherichia coli [28]): 16 µg/mL (≈ 40.4 µM); MIC (Escherichia coli [29]): 0.5 µg/mL (≈ 1.26 µM); MIC (Escherichia coli [30]): 4 µg/mL (≈ 10.1 µM); MIC (Escherichia coli [31]): 16 µg/mL (≈ 40.4 µM); MIC (Klebsiella pneumoniae [32]): > 512 µg/mL; MIC (Klebsiella pneumoniae [33]): > 512 µg/mL; MIC (Klebsiella pneumoniae [34]): > 512 µg/mL; MIC (Escherichia coli [35]): 16 µg/mL (≈ 40.4 µM); MIC (Klebsiella pneumoniae [36]): > 512 µg/mL
3 | CO[C@@]1(NC(=O)Cc2cccs2)C(=O)N2C(C(=O)O)=C(COC(N)=O)CS[C@@H]21 [CEFOXITIN] | 4 (≈ 9.36 µM) | 2 (≈ 4.68 µM) | 2 (≈ 4.68 µM) | 128 (≈ 299 µM) | 2 (≈ 4.68 µM) | 4 (≈ 9.36 µM) | 2 (≈ 4.68 µM) | 4 (≈ 9.36 µM) | 128 (≈ 299 µM) | 2 (≈ 4.68 µM) | 128 (≈ 299 µM) | 128 (≈ 299 µM) | > 512 | 128 (≈ 299 µM) | 2 (≈ 4.68 µM) | 128 (≈ 299 µM) | 128 (≈ 299 µM) | 2 (≈ 4.68 µM) | 2 (≈ 4.68 µM) | 2 (≈ 4.68 µM) | MIC (Klebsiella pneumoniae [19]): 128 µg/mL (≈ 299 µM); MIC (Escherichia coli [20]): 2 µg/mL (≈ 4.68 µM); MIC (Klebsiella pneumoniae [21]): 128 µg/mL (≈ 299 µM); MIC (Klebsiella pneumoniae [22]): 2 µg/mL (≈ 4.68 µM); MIC (Klebsiella pneumoniae [23]): 128 µg/mL (≈ 299 µM); MIC (Klebsiella pneumoniae [24]): 8 µg/mL (≈ 18.7 µM); MIC (Escherichia coli [25]): 2 µg/mL (≈ 4.68 µM); MIC (Escherichia coli [26]): 2 µg/mL (≈ 4.68 µM); MIC (Enterobacter cloacae [27]): 512 µg/mL (≈ 1200 µM); MIC (Escherichia coli [28]): 2 µg/mL (≈ 4.68 µM); MIC (Escherichia coli [29]): 2 µg/mL (≈ 4.68 µM); MIC (Escherichia coli [30]): 2 µg/mL (≈ 4.68 µM); MIC (Escherichia coli [31]): 2 µg/mL (≈ 4.68 µM); MIC (Klebsiella pneumoniae [32]): 128 µg/mL (≈ 299 µM); MIC (Klebsiella pneumoniae [33]): 2 µg/mL (≈ 4.68 µM); MIC (Klebsiella pneumoniae [34]): 128 µg/mL (≈ 299 µM); MIC (Escherichia coli [35]): 2 µg/mL (≈ 4.68 µM); MIC (Klebsiella pneumoniae [36]): 128 µg/mL (≈ 299 µM)
